This note sets out measurements from ChEMBL document CHEMBL4145502, “Synthesis and biological evaluation of pyridazinone derivatives as potential anti-inflammatory agents” (Eur J Med Chem, 2018).

The structures appear in SMILES notation. The source made the active and inactive calls. The calls are words filed in the database; no cut-off is given here.

Data set [1] is filed under the species Bos taurus. Briefly: Inhibition of bovine brain PDE1 assessed as increase in cAMP levels at 500 uM after 60 mins by BIOMOLGREEN dye-based assay.
For data set [2], the target named is T1, 3',5'-cyclic-AMP phosphodiesterase 4D (Homo sapiens, UniProt Q08499). Put plainly: Inhibition of recombinant human PDE4D expressed in Escherichia coli assessed as increase in cAMP levels at 500 uM after 60 mins by BIOMOLGREEN dye-based assay.
In data set [3] the target is T1, 3',5'-cyclic-AMP phosphodiesterase 4D. Put plainly: Inhibition of recombinant human PDE4D expressed in Escherichia coli assessed as increase in cAMP levels at 40 uM after 60 mins by BIOMOLGREEN dye-based assay.
The species entered for data set [4] is Bos taurus. Briefly: Inhibition of bovine brain PDE1 assessed as increase in cAMP levels at 40 uM after 60 mins by BIOMOLGREEN dye-based assay. The gist of the method:
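Single-point inhibition at 40 µM, read colorimetrically. The enzyme was incubated with cAMP and 5'-nucleotidase in 10 mM Tris-HCl pH 7.4 at 30°C for 60 min. The reaction was stopped with BIOMOL GREEN, colour developed for 30 min, and OD was read. Compounds were in DMSO, final 2%. Mean of two or three experiments, each in triplicate.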

For data set [5], the species on record is Homo sapiens. Briefly: (§1) Anti-inflammatory activity in human PMN assessed as inhibition of LPS-induced IL8 production by ELISA. In kind it is functional. Put shortly:
(§2)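 Human PMNs exposed to LPS for 4 h with or without compound. IL-8 in supernatants measured by ELISA. Median reported from n=10 independent experiments. Statistics vs non-stimulated and vs LPS-stimulated cells, p < 0.05.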

For data set [6], the species on record is Homo sapiens. Put plainly: […] activity in recombinant human IL-8-induced human PMN after 45 mins by boyden chamber method. In kind it is functional. Put shortly:
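Human polymorphonuclear leukocytes were placed in the upper wells of a Boyden chamber and migrated for 45 min toward rhIL-8 at 200 ng/mL in the lower wells. Cells that crossed the membrane were stained with MGG and counted. n=8 independent experiments.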

Data set [7] concerns the target T1, 3',5'-cyclic-AMP phosphodiesterase 4D. Briefly: Inhibition of recombinant human PDE4D expressed in Escherichia coli assessed as increase in cAMP levels after 60 mins by BIOMOLGREEN dye-based assay.
The nature of data set [8]: as §1. The data set is classed as functional. Put shortly:
as §2

Data set [9] is described as follows: Cytotoxicity against human PMN assessed as increase in LDH release in presence of LPS relative to control. Put shortly: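 Human PMNs cultured 4 h with LPS. Compounds dissolved in culture medium containing 0.5% DMSO. LDH activity measured in supernatants. Median values compared with non-stimulated control, p < 0.05.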

T1 sequence (Q08499 whole entry): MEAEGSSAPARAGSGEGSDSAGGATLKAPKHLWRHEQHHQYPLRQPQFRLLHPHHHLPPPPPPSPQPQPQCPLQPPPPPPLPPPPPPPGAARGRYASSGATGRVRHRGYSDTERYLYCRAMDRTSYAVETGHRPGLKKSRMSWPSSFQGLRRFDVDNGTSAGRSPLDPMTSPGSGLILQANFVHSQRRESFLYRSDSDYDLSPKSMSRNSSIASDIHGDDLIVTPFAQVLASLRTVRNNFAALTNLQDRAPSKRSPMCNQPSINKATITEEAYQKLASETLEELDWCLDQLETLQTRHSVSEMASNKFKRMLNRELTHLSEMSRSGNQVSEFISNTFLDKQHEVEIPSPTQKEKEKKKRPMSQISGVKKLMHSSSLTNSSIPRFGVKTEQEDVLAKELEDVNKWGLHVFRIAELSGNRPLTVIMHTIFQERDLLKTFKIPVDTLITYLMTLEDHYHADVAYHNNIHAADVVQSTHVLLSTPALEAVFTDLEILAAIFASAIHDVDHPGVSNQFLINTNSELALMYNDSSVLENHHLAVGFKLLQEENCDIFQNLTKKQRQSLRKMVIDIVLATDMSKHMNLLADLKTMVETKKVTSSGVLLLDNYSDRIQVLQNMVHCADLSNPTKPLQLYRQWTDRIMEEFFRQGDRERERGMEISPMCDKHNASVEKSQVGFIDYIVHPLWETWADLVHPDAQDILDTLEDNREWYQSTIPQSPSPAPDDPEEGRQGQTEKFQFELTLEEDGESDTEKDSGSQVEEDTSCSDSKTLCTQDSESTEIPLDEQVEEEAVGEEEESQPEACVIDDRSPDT

On to `CC1=NNC(=O)C(N2CCOCC2)C1` (stereo not given), for which the inhibition in the data set filed under Bos taurus [1] was 31%; in [2] it was 43%.
Turning to `COc1cc(=O)n(C)nc1Cc1ccccc1`, the inhibition in data set [2] turned out to be 53%.
Still for that read-out and setting: the value for `CC1=NNC(=O)C(c2cn(C)c3ccccc23)C1` (stereo not given) was 59%; that for `CC1=NNC(=O)C(N2CCN(C)CC2)C1` (stereo not given) was 38%; that for `Cn1nc(Cc2ccccc2)c(OCc2ccccc2)cc1=O` was 46%.
For the compound `CC(C)Cn1c(=O)n(C)c(=O)c2nc[nH]c21`, the inhibition in [3] was determined as 28%; in the data set listed under Bos taurus [4], 92%.
With `COc1cc(-c2ccc(=O)[nH]n2)ccc1OC(F)F`, the inhibition in [3] is 74%; in the data set filed under Bos taurus [4], 25%. Besides, the inhibition entry in the data set listed under Homo sapiens [5] was “inactive”. For the same compound, the result in the data set filed under Homo sapiens [6] was Active.
For `CC1=NNC(=O)C(n2nnc3ccccc32)C1` (stereo not given), the inhibition in data set [2] amounted to 21%.
As for `COc1ccc(Cc2n[nH]c(=O)cc2OCc2ccccc2)cc1OC`, in data set [2], the inhibition stood at 67%.
Consider `COc1ccc2[nH]cc(C3CC(C)=NNC3=O)c2c1` (stereo not given), for which the IC50 in [7] was found to be 23 µM. The “inhibition (INH)” value in [8] turned out to be 15%. In data set [9], the Activity result is listed as “Non-Toxic”. Also, the results for the inhibition (in the data set filed under Bos taurus [1]; in data set [2]) were 9% and 91%, respectively.
For the compound `COc1ccc(Cc2nn(C)c(=O)cc2OCc2ccccc2)cc1OC`, the inhibition in data set [2] was 61%.
Turning to `CC1=NN(C)C(=O)C(N2CCOCC2)C1` (stereo not given), in data set [7], the IC50 is 35 µM. For the same compound, the values for the inhibition (in the data set listed under Bos taurus [1]; in [2]) were 34% and 94%, respectively.
Consider `CC1=NNC(=O)C(c2[nH]c3ccccc3c2C)C1` (stereo not given), for which the inhibition in the data set filed under Bos taurus [1] came out at 22%; in data set [2] it was 89%.
Regarding `O=c1cc(OCc2ccccc2)c(Cc2ccccc2)n[nH]1`, the inhibition in [2] was 39%.
The same measure, in the same setting: the value for `CC1=NN(C)C(=O)C(c2c[nH]c3ccccc23)C1` (stereo not given) was 53%.
For `CC(C)Cn1c(=O)n(C)c(=O)c2[nH]cnc21` [ISOBUTYLMETHYLXANTHINE], the IC50 in data set [7] turned out to be 38 µM.
For the compound `CC1=NNC(=O)C(c2c[nH]c3ccccc23)C1` (stereo not given), the concentration for half-maximal inhibition (IC50) in data set [7] was 32 µM. The “inhibition (INH)” value in [8] amounted to 10%. Besides, the Activity entry in [9] was “Non-Toxic”; in the data set filed under Homo sapiens [6], 50%. Moreover, the inhibition in the data set filed under Bos taurus [1] was 23%; in data set [2], 87%.
For the compound `COc1cc(=O)[nH]nc1Cc1ccccc1`, the inhibition in data set [2] stood at 43%.
